Reference: ChEMBL document CHEMBL5030510, “Designed β-Hairpins Inhibit LDH5 Oligomerization and Enzymatic Activity” (J Med Chem, 2021)
Calls of active or inactive are those of the source. No cut-off for these calls is given here. Where a SMILES comes first, the peptide text is derived from it. Bridges are numbered along the chain shown (N, C = ends).

Tests used:
[1] = molecular target: T1, L-lactate dehydrogenase A chain (Homo sapiens, UniProt P00338); experiment: Binding affinity to recombinant full length N-terminal His-tagged human LDHA expressed in Escherichia coli assessed as reduction in fluorecence polarization measured after 2 hrs by Alexa Fluor 488 based fluorescence polarization assay
Summary of the method: (§1)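 Competition FP: LDH5 held 2 min in 0.1 M glycine pH 2.5, then inhibitor added at the reassociation step with Alexa488-labeled cGm peptide (final 12 nM) in 0.25 M phosphate pH 7.6, 1 mM EDTA, with 152.5 nM LDH5. Incubated 2 h at room temperature. FP read at ex 485/em 520 nm. 100% set by probe plus LDH5 alone.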

[2] = molecular target: T1, L-lactate dehydrogenase A chain; experiment: Binding affinity to recombinant full length N-terminal His-tagged human LDHA expressed in Escherichia coli at 12 nM measured after 2 hrs by Alexa Fluor 488 based fluorescence polarization assay relative to control
Summary of the method: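 Direct binding FP: LDH5 two-fold serial dilution from 3.375 µM in 0.01 M phosphate pH 7.4, 1 mM EDTA. Held 2 min in glycine pH 2.5, then labeled peptide added (final 12 nM) in 0.25 M phosphate pH 7.6, 1 mM EDTA. Incubated 2 h at RT. FP read at ex 485/em 520 nm. Saturation signal fitted by non-linear regression and set as 100% binding.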

[3] = molecular target: T1, L-lactate dehydrogenase A chain; experiment: Binding affinity to recombinant full length N-terminal His-tagged human LDHA expressed in Escherichia coli at up to 100 uM measured after 2 hrs by Alexa Fluor 488 based fluorescence polarization assay; conditions: dose microM <=100, time 2.0 hrs; summary of the method: as §1
[4] = molecular target: T1, L-lactate dehydrogenase A chain; experiment: Inhibition of recombinant full length N-terminal His-tagged human LDHA oligomerization expressed in Escherichia coli at 150 uM at pH 2.5 to 7.4 measured after 2 hrs by SDS-PAGE analysis
Summary of the method: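 Oligomer state: LDHA (1.3 µM) acidified 2 min with 0.1 M glycine pH 2.5, then peptide added in 0.25 M phosphate pH 7.6, 1 mM EDTA, for 2 h at RT. Cross-linked with glutaraldehyde (5% stock), heated 3 min at 85 °C in LDS buffer, and run on 4–12% Bis-Tris gel in MES buffer.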

[5] = molecular target: T1, L-lactate dehydrogenase A chain; experiment: Binding affinity to recombinant full length N-terminal His-tagged human LDHA expressed in Escherichia coli assessed as reduction in fluorecence polarization at up to 10000 nM measured after 2 hrs by Alexa Fluor 488 based fluorescence polarization assay; conditions: dose nM <=10000, time 2.0 hrs; summary of the method: as §1

Row | Activity [1] | Activity [2] [%] | Activity [3] | inhibition [4] | Activity [5] | Compound
1 | Dose-Dependent Effect | 50 | Active |  |  | CC(C)C[C@@H]1NC(=O)[C@H](CCCNC(=N)N)NC(=O)[C@H](CCCNC(=N)N)NC(=O)[C@@H](NC(=O)[C@@H](N)CCCCN)CSSC[C@@H](C(=O)N[C@@H](CCCNC(=N)N)C(=O)NCC(=O)N[C@@H](CCCNC(=N)N)C(=O)O)NC(=O)[C@H](Cc2ccc(O)cc2)NC(=O)[C@H]([C@@H](C)O)NC(=O)[C@H](C(C)C)NC(=O)[C@@H]2CSSC[C@H](NC1=O)C(=O)N[C@@H](Cc1ccc(O)cc1)C(=O)N[C@@H](CCCNC(=N)N)C(=O)N[C@@H](CCC(N)=O)C(=O)N[C@@H](CCCNC(=N)N)C(=O)N2 (H-KCRRLCYRQRCVTYCRGR-OH; disulfide 2-15, 6-11)
2 |  |  |  | inactive | inactive | O=C1N[C@](c2ccc(N3CCOCC3)cc2)(c2ccsc2)CC(O)=C1Sc1ccccc1Cl
